Assay results reported in ChEMBL document CHEMBL5715941, “AZD1152, a selective inhibitor of Aurora B kinase, inhibits human tumor xenograft growth by inducing apoptosis” (Clin Cancer Res, 2007).
Active and inactive are the calls of the source. No cut-off for these calls is given here.

Experiments:
HCT-116 [1] = assay: Antitumor activity against human HCT-116 cells xenografted in immunodeficient Swiss athymic mouse assessed as maximum inhibition of tumor volume at 150 mg/kg/day, sc for 48 hrs on days 11 to 13 and measured on day 18 relative to control; format: functional; conditions: HCT-116, 192 h, time 8 day
Procedure, shortened: (§1)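 Male Swiss athymic nude mice, 8-12 wk; tumor cells (1×10^6-1×10^7, 50:50 Matrigel) implanted s.c. on flank. Randomized (n = 8-11) at 0.2-0.5 cm3. AZD1152 in Tris buffer pH 9, or vehicle (0.3 mol/L Tris), by 48-h s.c. osmotic mini-pump infusion (two 24-h pumps in sequence). Caliper volumes up to 3×/week; growth inhibition from change in control vs treated volume; one-tailed t test.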

SW-620 [2] = assay: Antitumor activity against human SW620 cells xenografted in nude athymic rat assessed as myelosuppression at 25 mg/kg/day, iv for 4 consecutive days by flow cytometric analysis; format: functional, organism-based; conditions: time 4.0 day
HL-60 = assay: Antitumor activity against human HL-60 cells xenografted in immunodeficient Swiss athymic mouse assessed as inhibition of tumor volume at 150 mg/kg/day, sc for 48 hrs on days 16 to 18 and measured on day 35 relative to control; format: functional; conditions: HL-60, 480 h, time 20 day; procedure, shortened: as §1
HCT-116 [3] = assay: Antitumor activity against human HCT-116 cells xenografted in immunodeficient Swiss athymic mouse assessed as inhibition of tumor volume at 150 mg/kg/day, sc for 48 hrs on days 11 to 13 and measured on day 25 relative to control; format: functional; conditions: HCT-116, 360 h, time 15 day; procedure, shortened: as §1
SW-620 [4] = assay: Antitumor activity against human SW620 cells xenografted in immunodeficient Swiss athymic mouse assessed as inhibition of tumor volume at 25 mg/kg/day, sc for 48 hrs on days 7 to 9 and measured on day 23 relative to control; format: functional; conditions: SW-620, 408 h, time 17 day; procedure, shortened: as §1
SW-620 [5] = assay: Antitumor activity against human SW620 cells xenografted in immunodeficient Swiss athymic mouse assessed as inhibition of tumor volume at 25 mg/kg/day, iv for 3 days on days 6 to 8 and measured on day 24 relative to control; format: functional; conditions: SW-620, 456 h, time 19 day
Procedure, shortened: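 Male Swiss nude mice bearing s.c. flank SW620 xenografts (cells in Matrigel), randomized (n = 8-11) at 0.2-0.3 cm3. AZD1152 in Tris buffer pH 9, or vehicle, given as a once-daily i.v. or i.p. bolus. Caliper volumes up to 3×/week; inhibition from change in control vs treated volume; one-tailed t test.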

SW-620 [6] = assay: Antitumor activity against human SW620 cells xenografted in nude athymic rat assessed as proportion of polyploid DNA content in tumor cells at 25 mg/kg/day, iv for 1 to 5 consecutive days by flow cytometry analysis relative to control; format: functional; conditions: time 1-5 day
Procedure, shortened: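 Nude rats with SW620 xenografts (0.5-1 cm3) were given vehicle or AZD1152 at 25 mg/kg/d as an i.v. bolus once daily on days 1-4. Subgroups (n = 3) were killed on days 0, 5, 9, 12, 16 and 19. Disaggregated tumors were analyzed by flow cytometry for PhH3 (% of control) and for 4N and >4N DNA (fold over control).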

**Q.** How did the inhibition in vivo at 150 mg/kg/day (HCT-116 [1]) turn out when `CCN(CCCOc1ccc2c(Nc3cc(CC(=O)Nc4cccc(F)c4)[nH]n3)ncnc2c1)CCOP(=O)(O)O` [BARASERTIB] was run?
**A.** 93%

**Q.** And the Activity (SW-620 [2])?
**A.** Active

**Q.** What about the inhibition in vivo at 150 mg/kg/day (HL-60) of the same compound?
**A.** > 100%

**Q.** What about the inhibition in vivo at 150 mg/kg/day (HCT-116 [3]) of the same compound?
**A.** 74%

**Q.** What about the inhibition in vivo at 25 mg/kg/day (SW-620 [4]) of the same compound?
**A.** 49%

**Q.** And the inhibition in vivo at 25 mg/kg/day (SW-620 [5])?
**A.** 47%

**Q.** What about the Activity (SW-620 [6]) of the same compound?
**A.** 67%
